Calls of active or inactive are those of the source. The rule behind the calls is not given here.
Key:
[1] = test system: Trichophyton mentagrophytes; assay: Antifungal activity against Trichophyton mentagrophytes IBT 2724 after 7 days by micro broth dilution method; format: functional, organism-based; conditions: IBT 2724, 168 h
Procedure, shortened: (§1)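 T. mentagrophytes IBT2724 was tested by broth microdilution using an 8-fold dilution series of 10 concentrations from 50 μM down to 0.4 μM, with 1% DMSO. The inoculum was prepared per CLSI M38-A2, adjusted to OD530 0.90–1.5 and diluted 50-fold in RPMI/MOPS at pH 7.00. Plates ran 7 days at 37 °C with an OD read-out. IC50 came from a variable-slope sigmoidal fit.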

MDA-MB-231 [2] = assay: Cytotoxicity against human MDA-MB-231 cells assessed as cell viability after 48 hrs by MTT assay; format: functional, cell-based; conditions: MDA-MB-231, 48 h
Procedure, shortened: (§2)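 MDA-MB-231 cells were grown in L-15 with 10% FCS at 37 °C and seeded at (2-3) × 10^4 per well. Exposure was 24 and/or 48 h, then MTT for at least 4 h, with absorbance read at 570/630 nm. Each condition had at least 3 replicates, reported as mean ± SD of a representative experiment repeated at least three times.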

Trichophyton rubrum [3] = assay: Antifungal activity against Trichophyton rubrum IBT 29284 after 7 days by micro broth dilution method; format: functional, organism-based; conditions: IBT 29284, 168 h
Procedure, shortened: (§3)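 T. rubrum IBT29284 was tested by broth microdilution using a 4-fold dilution series of 10 concentrations from 50 μM down to 0.2 μM, with 1% DMSO. The inoculum followed CLSI M38-A2, set to OD530 0.90–1.5 and diluted 50-fold in RPMI/MOPS at pH 7.00. Incubation was 7 days at 37 °C, read by OD. IC50 came from a variable-slope sigmoidal fit.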

Trichophyton rubrum [4] = assay: Antifungal activity against Trichophyton rubrum IBT 29284 at 50 uM after 7 days by micro broth dilution method; format: functional; conditions: for inhibition at 50 µM: IBT 29284, 168 h; procedure, shortened: as §3
[5] = test system: Trichophyton mentagrophytes; assay: Antifungal activity against Trichophyton mentagrophytes IBT 2724 at 50 uM after 7 days by micro broth dilution method; format: functional; conditions: for inhibition at 50 µM: IBT 2724, 168 h; procedure, shortened: as §1
SCC114 = assay: Cytotoxicity against human SCC114 cells by phenotype-based spindle multipolarity assay; format: functional, cell-based
MDA-MB-231 [6] = assay: Cytotoxicity against human MDA-MB-231 cells assessed as cell viability at 50 uM after 48 hrs by MTT assay; format: functional; conditions: for inhibition at 50 µM: MDA-MB-231, 48 h; procedure, shortened: as §2

Row | SMILES | IC50 [1] [nM] | IC50 (MDA-MB-231 [2]) [nM] | IC50 (Trichophyton rubrum [3]) [nM] | inhibition (Trichophyton rubrum [4]) | other results
1 | CCCOC1=C(I)C(=O)C[C@@H](C)[C@]12Oc1c(Cl)c(OC)cc(OC)c1C2=O | 230 | 8000 | 1600 |  | 
2 | COc1cc(OC)c2c(c1Cl)O[C@]1(C2=O)C(OCCc2ccccc2)=CC(=O)C[C@H]1C | 280 | 17000 |  |  | inhibition at 50 µM (Trichophyton rubrum [4]): < 50%
3 | COc1cc(OC)c2c(c1Cl)O[C@@]1(C(=O)C=C(OC(C)C)C[C@H]1C)C2=O |  | 48000 |  | inactive | inhibition at 50 µM [5]: < 50%; inhibition (SCC114): inactive
4 | COc1cc(OC)c2c(c1Cl)O[C@@]1(C2=O)[C@H](C)C[C@H](O)C[C@@H]1OC | 3000 |  |  |  | inhibition (MDA-MB-231 [6]): inactive; inhibition at 50 µM (Trichophyton rubrum [4]): < 50%
5 | COc1ccccc1COC1=CC(=O)C[C@@H](C)[C@]12Oc1c(Cl)c(OC)cc(OC)c1C2=O | 700 | 11000 |  |  | inhibition at 50 µM (Trichophyton rubrum [4]): < 50%
6 | COc1cc(O)c(Cl)c2c1C(=O)[C@@]1(O2)C(=O)C=C(O)C[C@H]1C |  |  |  | inactive | inhibition [5]: inactive; inhibition (MDA-MB-231 [6]): inactive
7 | COc1ccc(COC2=CC(=O)C[C@@H](C)[C@]23Oc2c(Cl)c(OC)cc(OC)c2C3=O)cc1 |  |  |  | inactive | inhibition [5]: inactive; inhibition at 50 µM (MDA-MB-231 [6]): < 50%
8 | COc1cc(OC)c2c(c1Cl)O[C@]1(C2=O)C(OC2CCCC2)=CC(=O)C[C@H]1C | 240 | 3200 | 2500 |  | 
9 | CCOc1cc(OC)c2c(c1Cl)O[C@]1(C2=O)C(OC)=CC(=O)C[C@H]1C | 62 | 36000 | 1300 |  | 
10 | COc1cc(OC)c2c(c1Cl)O[C@]1(C2=O)C(OCc2cccnc2)=CC(=O)C[C@H]1C | 350 | 10000 |  |  | inhibition at 50 µM (Trichophyton rubrum [4]): < 50%
11 | COc1cc(OC)c2c(c1Cl)O[C@]1(C2=O)C(SCc2ccccc2)=CC(=O)C[C@H]1C | 58 | 4700 | 1300 |  | 
12 | COC1=CC(=O)C[C@@H](C)[C@]12Oc1c(Cl)c(OC)cc(OCc3ccccc3)c1C2=O | 250 | 20000 |  | inactive | inhibition (SCC114): inactive
13 | COc1cc(OC)c2c(c1Cl)O[C@]1(C2=O)C(=O)C(C)(C)C(=O)C[C@H]1C |  |  |  | inactive | inhibition [5]: inactive; inhibition (MDA-MB-231 [6]): inactive
14 | COc1cc(OC)c2c(c1Cl)O[C@]1(C2=O)C(OCc2ccc(CO)cc2)=CC(=O)C[C@H]1C | 1700 | 2800 |  |  | inhibition at 50 µM (Trichophyton rubrum [4]): < 50%
15 | COc1cc(OC)c2c(c1Cl)O[C@]1(C2=O)C(OC(C)C)=CC(=O)C[C@H]1C | 110 | 11000 | 3100 |  | 
16 | COC1=CC(=O)C[C@@H](C)[C@]12Oc1c(Cl)c(OC)cc(OCc3cccc4ccccc34)c1C2=O |  | 17000 |  | inactive | inhibition [5]: inactive
17 | COc1cccc(COC2=CC(=O)C[C@@H](C)[C@]23Oc2c(Cl)c(OC)cc(OC)c2C3=O)c1 | 140 | 8100 | 960 |  | 
18 | COc1cc(OC)c2c(c1Cl)O[C@]1(C2=O)C(OCC23CC4CC(CC(C4)C2)C3)=CC(=O)C[C@H]1C |  | 4700 |  | inactive | inhibition [5]: inactive
19 | COc1cc(OC)c2c(c1Cl)O[C@]1(C2=O)C(Oc2ccccc2)=CC(=O)C[C@H]1C | 1600 | 7200 | 6100 |  | 
20 | COC1=CC(=O)C[C@@H](C)[C@]12Oc1c(Cl)c(OC)cc(O)c1C2=O |  |  |  | inactive | inhibition at 50 µM [5]: < 50%; inhibition (MDA-MB-231 [6]): inactive
21 | CCOc1cc(OC)c(Cl)c2c1C(=O)[C@@]1(O2)C(OC)=CC(=O)C[C@H]1C | 290 |  | 2000 |  | inhibition (MDA-MB-231 [6]): inactive

Row | SMILES | IC50 [1] [nM] | IC50 (MDA-MB-231 [2]) [nM] | IC50 (Trichophyton rubrum [3]) [nM] | inhibition (Trichophyton rubrum [4]) | other results
22 | COc1cc(OC)c2c(c1Cl)O[C@]1(C2=O)C(OCc2ccncc2)=CC(=O)C[C@H]1C |  | 19000 |  |  | inhibition at 50 µM [5]: < 50%; inhibition at 50 µM (Trichophyton rubrum [4]): < 50%
23 | COc1cc(OC)c2c(c1Cl)O[C@]1(C2=O)C(OCc2ccc(-c3ccccc3)cc2)=CC(=O)C[C@H]1C |  | 5800 |  | inactive | inhibition [5]: inactive
24 | COc1cc(OC)c2c(c1Cl)O[C@]1(C2=O)C(OCc2ccc(C)cc2)=CC(=O)C[C@H]1C | 240 | 1800 | 1000 |  | 
25 | COc1cc(OC)c2c(c1Cl)O[C@]1(C2=O)C(OCc2ccccc2)=CC(=O)C[C@H]1C | 260 | 2100 | 1100 |  | 
26 | COC1=CC(=O)C[C@@H](C)[C@]12Oc1c(Cl)c(O)cc(OC)c1C2=O |  |  |  | inactive | inhibition [5]: inactive; inhibition at 50 µM (MDA-MB-231 [6]): < 50%
27 | COc1cc(OC)c2c(c1Cl)O[C@]1(C2=O)C(OCC2CC2)=CC(=O)C[C@H]1C | 60 | 9400 | 1500 |  | 
28 | COc1cc(OC)c2c(c1Cl)O[C@]1(C2=O)C(OCc2ccccc2)=C(I)C(=O)C[C@H]1C | 1100 |  |  | inactive | inhibition at 50 µM (MDA-MB-231 [6]): < 50%
29 | CCOC1=CC(=O)C[C@@H](C)[C@]12Oc1c(Cl)c(OC)cc(OC)c1C2=O | 250 | 13000 | 690 |  | 
30 | COc1cc(OC)c2c(c1Cl)O[C@]1(C2=O)C(OCc2ccc(F)cc2)=CC(=O)C[C@H]1C | 41 | 6500 | 830 |  | 
31 | COc1cc(OC)c2c(c1Cl)O[C@]1(C2=O)C(Cl)=CC(=O)C[C@H]1C |  | 3200 |  |  | inhibition at 50 µM [5]: < 50%; inhibition at 50 µM (Trichophyton rubrum [4]): < 50%
32 | COc1cc(OC)c2c(c1Cl)O[C@]1(C(=O)CC(=O)C[C@@H]1C)C2=O (relative stereo) |  |  |  | inactive | inhibition at 50 µM [5]: < 50%; inhibition (MDA-MB-231 [6]): inactive
33 | COC1=CC(=O)C[C@@H](C)[C@]12Oc1c(Cl)c(OC)c([N+](=O)[O-])c(OC)c1C2=O |  |  |  | inactive | inhibition [5]: inactive; inhibition (MDA-MB-231 [6]): inactive
34 | COc1cc(OC)c2c(c1Cl)O[C@@]1(C(=O)C=C(Cl)C[C@H]1C)C2=O |  | 1000 |  | inactive | inhibition [5]: inactive
35 | COc1cc(OC)c2c(c1Cl)O[C@]1(C2=O)C(OCc2cccc3ccccc23)=CC(=O)C[C@H]1C | 250 | 13000 | 2600 |  | 
36 | COc1cc(OC)c2c(c1Cl)O[C@]1(C2=O)C(OCc2ccccn2)=CC(=O)C[C@H]1C | 1300 | 32000 |  |  | inhibition at 50 µM (Trichophyton rubrum [4]): < 50%
37 | CCCCCOc1cc(OC)c(Cl)c2c1C(=O)[C@@]1(O2)C(OC)=CC(=O)C[C@H]1C | 170 |  |  |  | inhibition at 50 µM (MDA-MB-231 [6]): < 50%; inhibition at 50 µM (Trichophyton rubrum [4]): < 50%
38 | COC1=CC(=O)C[C@@H](C)[C@]12Oc1c(Cl)c(OC)c(N)c(OC)c1C2=O |  |  |  | inactive | inhibition [5]: inactive; inhibition (MDA-MB-231 [6]): inactive
39 | COc1cccc(COC2=CC(=O)[C@@]3(Oc4c(Cl)c(OC)cc(OC)c4C3=O)[C@H](C)C2)c1 |  | 25000 |  | inactive | inhibition at 50 µM [5]: < 50%
40 | COC1=C(I)C(=O)C[C@@H](C)[C@]12Oc1c(Cl)c(OC)cc(OC)c1C2=O |  | 22000 |  | inactive | inhibition at 50 µM [5]: < 50%
41 | COc1cc(OC)c2c(c1Cl)O[C@]1(C2=O)C(OCc2ccc(C(F)(F)F)cc2)=CC(=O)C[C@H]1C | 150 | 7000 | 1500 |  | 

Source: ChEMBL document CHEMBL1955834, “Disparate SAR data of griseofulvin analogues for the dermatophytes Trichophyton mentagrophytes, T. rubrum, and MDA-MB-231 cancer cells” (J Med Chem, 2012)
